The source made the active and inactive calls. No cut-off for these calls is given here.
Tests used:
CDK9/cyclin T1 = CDK9/cyclin T1 (Homo sapiens, UniProt P50750); assay: Inhibition of CDK9/CycT1 (unknown origin) using TAMRA-Rbtide and ATP as substrate after 1 hr; type: protein-complex assay
[1] = target: Cyclin-dependent kinase 2/cyclin E1 (Homo sapiens) (UniProt P24864+P24941); assay: Inhibition of CDK2/CycE (unknown origin) using FAM labeled peptide as substrate at 10 uM by IMAP FAM FP assay; type: protein-complex assay
Outline: (§1)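 Run by contract partners as an IMAP fluorescence polarization assay. […] Enzyme amount was set to give 50% substrate turnover. Compounds were added in DMSO, IMAP binding solution added after the kinase step, then FP read.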

[2] = target: Cyclin-dependent kinase 4/cyclin D1 (Homo sapiens) (UniProt P11802+P24385); assay: Inhibition of CDK4/CycD1 (unknown origin) using FAM labeled peptide as substrate at 10 uM by IMAP FAM FP assay; type: protein-complex assay; outline: as §1
[3] = Cytotoxicity against human MT4 cells assessed as cell viability at 2500 nM after 7 days by MTT assay relative to control; type: cell-based; details: read-out: Activity
Outline: (§2)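 MT4 cells (2−3 × 10⁴/well) in RPMI1640 with 10% FCS, penicillin and streptomycin, exposed to compound at 2500 or 1250 nM for 7 days at 37 °C, 5% CO2. MTT added for 4 h, supernatant removed, formazan dissolved in DMSO, absorbance read at 540 nm. Viability expressed relative to untreated cells (100%).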

[4] = Cytotoxicity against human MT4 cells assessed as cell viability at 1250 nM after 7 days by MTT assay relative to control; type: cell-based; details: read-out: Activity; outline: as §2
[5] = test system: Human immunodeficiency virus 1; assay: Antiviral activity against HIV1 HTLV-3B infected in human MT4 cells assessed as inhibition of virus proliferation by measuring host cell viability at 1250 nM relative to control; type: functional
Outline: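 HIV-1 HTLV-IIIB (3400 TCID50/mL per well; titre set by virus yield assay) infected MT4 cells, 2−3 × 10⁴/well in RPMI1640 with 10% FCS, penicillin and streptomycin, cultured as for the 7-day viability assay (37 °C, 5% CO2). Test compounds were at 1250 nM and AZT control at 25 nM. Read-out was MTT (4 h, DMSO, A540), given relative to infected untreated cells (100%).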

[6] = target: CDK9/cyclin T1 (Homo sapiens) (UniProt O60563+P50750); assay: Competitive inhibition of CDK9/CycT1 (unknown origin) using ATP as substrate; type: protein-complex assay
Outline: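 Kinase inhibition measured with inhibitor held constant at 260 nM across five ATP concentrations, printed as 1.33, 4, 12 (K_mATP), 36 and 108 […]. Ki taken from measured IC50 via the Cheng−Prusoff equation, with the IC50/Ki ratio compared across ATP levels.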

Chain of CDK9/cyclin T1 (O60563 whole entry): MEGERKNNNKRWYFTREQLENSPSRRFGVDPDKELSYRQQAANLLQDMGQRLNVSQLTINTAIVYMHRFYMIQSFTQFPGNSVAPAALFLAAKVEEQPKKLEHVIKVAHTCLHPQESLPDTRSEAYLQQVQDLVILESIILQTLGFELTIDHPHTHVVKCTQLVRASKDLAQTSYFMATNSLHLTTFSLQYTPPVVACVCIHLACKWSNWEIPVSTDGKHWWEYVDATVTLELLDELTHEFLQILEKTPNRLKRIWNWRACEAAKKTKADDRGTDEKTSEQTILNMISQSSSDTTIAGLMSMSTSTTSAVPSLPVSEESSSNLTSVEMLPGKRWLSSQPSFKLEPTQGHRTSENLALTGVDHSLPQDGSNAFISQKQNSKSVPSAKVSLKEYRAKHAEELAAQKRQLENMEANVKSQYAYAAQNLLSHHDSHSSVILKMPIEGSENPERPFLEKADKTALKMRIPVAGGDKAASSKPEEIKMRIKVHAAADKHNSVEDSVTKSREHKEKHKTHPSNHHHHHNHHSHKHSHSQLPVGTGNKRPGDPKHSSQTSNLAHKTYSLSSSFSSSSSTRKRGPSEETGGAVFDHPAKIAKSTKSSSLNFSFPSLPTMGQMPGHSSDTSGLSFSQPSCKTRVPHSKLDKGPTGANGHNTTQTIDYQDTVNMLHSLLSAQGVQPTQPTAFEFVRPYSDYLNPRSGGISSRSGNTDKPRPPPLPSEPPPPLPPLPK
Chain of CDK9/cyclin T1 (P50750 whole entry): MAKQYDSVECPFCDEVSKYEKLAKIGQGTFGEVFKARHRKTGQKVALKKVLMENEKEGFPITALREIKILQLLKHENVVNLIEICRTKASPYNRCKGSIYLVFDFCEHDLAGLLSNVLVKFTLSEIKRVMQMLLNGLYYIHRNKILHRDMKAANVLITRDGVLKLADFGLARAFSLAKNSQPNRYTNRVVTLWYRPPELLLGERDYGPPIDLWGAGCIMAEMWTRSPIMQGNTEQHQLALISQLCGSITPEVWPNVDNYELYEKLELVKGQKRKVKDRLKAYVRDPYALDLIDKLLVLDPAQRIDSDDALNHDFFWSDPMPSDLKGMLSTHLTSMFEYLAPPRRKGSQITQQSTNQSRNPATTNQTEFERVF

| IC50 (CDK9/cyclin T1) [µM] | SMILES | also measured |
| --- | --- | --- |
| > 10 | CCOP(=O)(OCC)c1cccc(Nc2cc(-c3cccc([N+](=O)[O-])c3)ncn2)c1 | – |
| 3.32 | Nc1cccc(-c2cc(Nc3ccc(P(=O)(O)O)cc3)ncn2)c1 | inhibition [1]: 98%; inhibition [2]: 67% |
| > 10 | CCOP(=O)(CC)c1ccc(Nc2cc(-c3cccc(N)c3)ncn2)cc1 (stereo not drawn) | – |
| > 10 | CCCP(=O)(Cc1cccc(Nc2cc(-c3cccc(OCc4ccccc4)c3)ncn2)c1)OCC (stereo not drawn) | – |
| 1.13 | Nc1cccc(-c2cc(Nc3ccc(CP(=O)(O)O)cc3)ncn2)c1 | – |
| 8.06 | CCCP(=O)(Cc1cccc(Nc2cc(-c3cccc([N+](=O)[O-])c3)ncn2)c1)OCC (stereo not drawn) | – |
| > 10 | CCOP(=O)(c1ccccc1)c1ccc(Nc2cc(-c3cccc([N+](=O)[O-])c3)ncn2)cc1 (stereo not drawn) | – |
| > 10 | CCOP(=O)(CC)c1ccc(Nc2cc(-c3cccc([N+](=O)[O-])c3)ncn2)cc1 (stereo not drawn) | – |
| 0.261 | CCCP(=O)(O)Cc1cccc(Nc2cc(-c3ccccc3OC)ncn2)c1 | competitive inhibition (qualitative) [6]: Active |
| > 10 | CCCP(=O)(OCC)c1ccc(Nc2cc(-c3cccc([N+](=O)[O-])c3)ncn2)cc1 (stereo not drawn) | – |
| 0.346 | CCOP(=O)(CC)Cc1cc(Nc2cc(-c3cccc(N)c3)ncn2)ccc1C (stereo not drawn) | – |
| 7.47 | CCCP(=O)(Cc1ccc(Nc2cc(-c3cccc(N)c3)ncn2)cc1)OCC (stereo not drawn) | – |
| 1.02 | CCOP(=O)(Cc1cccc(Nc2cc(-c3cccc(N)c3)ncn2)c1)c1ccccc1 (stereo not drawn) | – |
| 5.41 | CCCP(=O)(Cc1cccc(Nc2cc(-c3ccc(OC)cc3)ncn2)c1)OCC (stereo not drawn) | – |
| > 10 | CCOP(=O)(CC)c1cccc(Nc2cc(-c3cccc([N+](=O)[O-])c3)ncn2)c1 (stereo not drawn) | – |
| > 10 | CCCP(=O)(OCC)c1ccc(Nc2cc(-c3cccc(N)c3)ncn2)cc1 (stereo not drawn) | – |
| 0.682 | CCCP(=O)(Cc1cccc(Nc2cc(-c3cccc(N)c3)ncn2)c1)OCC (stereo not drawn) | – |
| 6.94 | CCCP(=O)(Cc1cccc(Nc2cc(-c3cccc(OC)c3)ncn2)c1)OCC (stereo not drawn) | – |
| 0.517 | CCOP(=O)(Cc1cccc(Nc2cc(-c3ccccc3OC)ncn2)c1)c1ccccc1 (stereo not drawn) | – |
| > 10 | CCOP(=O)(OCC)c1ccc(Nc2cc(-c3cccc(N)c3)ncn2)cc1 | inhibition [1]: 18%; inhibition [2]: 35% |
| 0.601 | CCCP(=O)(Cc1cccc(Nc2cc(-c3ccccc3Oc3ccccc3)ncn2)c1)OCC (stereo not drawn) | – |
| > 10 | CCOP(=O)(Cc1cccc(Nc2cc(-c3cccc([N+](=O)[O-])c3)ncn2)c1)c1ccccc1 (stereo not drawn) | – |
| 1.4 | CCOP(=O)(OCC)C(O)c1cccc(Nc2cc(-c3cccc(N)c3)ncn2)c1 (stereo not drawn) | – |
| > 10 | CCCP(=O)(Cc1cccc(Nc2cc(-c3ccccc3CC)ncn2)c1)OCC (stereo not drawn) | – |

Continued, molecule first:

| SMILES | IC50 (CDK9/cyclin T1) [µM] | also measured |
| --- | --- | --- |
| CCOP(=O)(Cc1cccc(Nc2cc(-c3cccc([N+](=O)[O-])c3)ncn2)c1)OCC | 9.87 | – |
| CCOP(=O)(OCC)c1ccc(Nc2cc(-c3cccc([N+](=O)[O-])c3)ncn2)cc1 | > 10 | – |
| CCOP(=O)(OCC)c1cccc(Nc2cc(-c3ccccc3OC)ncn2)c1 | 1.04 | – |
| CCOP(=O)(Cc1cccc(Nc2cc(-c3ccccc3OC)ncn2)c1)OCC | 0.333 | viability at 168 h, 2.5 µM [3]: 100%; viability at 168 h, 1.25 µM [4]: 91% |
| CCOP(=O)(Cc1cc(Nc2cc(-c3ccccc3OC)ncn2)ccc1C)OCC | 5.22 | – |
| CCCP(=O)(Cc1ccc(Nc2cc(-c3cccc([N+](=O)[O-])c3)ncn2)cc1)OCC (stereo not drawn) | 5.53 | – |
| CCCP(=O)(OCC)c1ccc(Nc2cc(-c3ccccc3OC)ncn2)cc1 (stereo not drawn) | 1.15 | – |
| CCOP(=O)(CC)Cc1ccc(Nc2cc(-c3cccc([N+](=O)[O-])c3)ncn2)cc1 (stereo not drawn) | 7.77 | – |
| CCOP(=O)(Cc1cccc(Nc2cc(-c3cccc(N)c3)ncn2)c1)OCC | 0.332 | Host cell viability relative to infected untreated cells [5]: 96% |
| CCOP(=O)(Oc1cccc(Nc2cc(-c3cccc(N)c3)ncn2)c1)c1ccccc1 (stereo not drawn) | 5.33 | – |
| CCOP(=O)(OCC)C(O)c1ccc(Nc2cc(-c3ccccc3OC)ncn2)cc1 (stereo not drawn) | 0.51 | inhibition [1]: 94%; inhibition [2]: 68% |
| CCOP(=O)(Cc1ccc(Nc2cc(-c3ccccc3OC)ncn2)cc1)OCC | 0.49 | inhibition [1]: 77%; inhibition [2]: 51% |
| COc1ccccc1-c1cc(Nc2cccc(P(=O)(O)O)c2)ncn1 | 0.429 | inhibition [1]: 56%; inhibition [2]: 40%; viability at 168 h, 2.5 µM [3]: 90%; viability at 168 h, 1.25 µM [4]: 90%; Host cell viability relative to infected untreated cells [5]: 130%; competitive inhibition (qualitative) [6]: Active |
| CCOP(=O)(CC)Cc1ccc(Nc2cc(-c3cccc(N)c3)ncn2)cc1 (stereo not drawn) | 7.53 | – |
| CCOP(=O)(CC)Cc1cccc(Nc2cc(-c3ccccc3OCc3ccccc3)ncn2)c1 (stereo not drawn) | 0.212 | viability at 168 h, 2.5 µM [3]: 94%; viability at 168 h, 1.25 µM [4]: 98%; Host cell viability relative to infected untreated cells [5]: 135% |
| CCOP(=O)(Oc1cccc(Nc2cc(-c3cccc([N+](=O)[O-])c3)ncn2)c1)c1ccccc1 (stereo not drawn) | > 10 | – |
| CCOP(=O)(OCC)C(O)c1cccc(Nc2cc(-c3cccc([N+](=O)[O-])c3)ncn2)c1 (stereo not drawn) | > 10 | – |
| CCCP(=O)(Cc1cccc(Nc2cc(-c3ccccc3OCc3ccccc3)ncn2)c1)OCC (stereo not drawn) | 0.143 | viability at 168 h, 2.5 µM [3]: 93%; viability at 168 h, 1.25 µM [4]: 86%; Host cell viability relative to infected untreated cells [5]: 148% |
| CCOP(=O)(CC)c1ccc(Nc2cc(-c3ccccc3OC)ncn2)cc1 (stereo not drawn) | 0.418 | – |
| CCOP(=O)(Oc1cccc(Nc2cc(-c3ccccc3OC)ncn2)c1)c1ccccc1 (stereo not drawn) | 3.1 | – |
| CCOP(=O)(Oc1cc(Nc2cc(-c3ccccc3OC)ncn2)ccc1C)c1ccccc1 (stereo not drawn) | 4.14 | inhibition [1]: 8%; inhibition [2]: 19% |
| CCOP(=O)(CC)c1cccc(Nc2cc(-c3cccc(N)c3)ncn2)c1 (stereo not drawn) | 9.8 | – |
| CCOP(=O)(Oc1ccc(Nc2cc(-c3ccccc3OC)ncn2)cc1)c1ccccc1 (stereo not drawn) | 2.84 | – |

| SMILES | IC50 (CDK9/cyclin T1) [µM] | also measured |
| --- | --- | --- |
| CCOP(=O)(Nc1cc(Nc2cc(-c3ccccc3OC)ncn2)ccc1C)c1ccccc1 (stereo not drawn) | 5.24 | inhibition [1]: 19%; inhibition [2]: 18% |
| CCCP(=O)(Cc1cccc(Nc2cc(-c3cccc(OC)c3OC)ncn2)c1)OCC (stereo not drawn) | 2.39 | – |
| CCP(=O)(O)Cc1cccc(Nc2cc(-c3ccccc3OCc3ccccc3)ncn2)c1 | 0.163 | viability at 168 h, 2.5 µM [3]: 104%; viability at 168 h, 1.25 µM [4]: 110%; Host cell viability relative to infected untreated cells [5]: 124% |
| CCOP(=O)(Cc1ccc(Nc2cc(-c3cccc([N+](=O)[O-])c3)ncn2)cc1)OCC | > 10 | – |
| CCOP(=O)(Cc1ccc(Nc2cc(-c3cccc(N)c3)ncn2)cc1)OCC | 3.11 | inhibition [1]: 14%; inhibition [2]: 30% |
| CCOP(=O)(CC)c1cccc(Nc2cc(-c3ccccc3OC)ncn2)c1 (stereo not drawn) | 0.842 | – |
| COc1ccccc1-c1cc(Nc2ccc(P(=O)(O)O)cc2)ncn1 | 0.58 | – |
| CCCP(=O)(Cc1cccc(Nc2cc(-c3ccccc3OCC)ncn2)c1)OCC (stereo not drawn) | 0.254 | competitive inhibition (qualitative) [6]: Active |
| CCOP(=O)(OCC)c1ccc(Nc2cc(-c3ccccc3OC)ncn2)cc1 | 1.02 | inhibition [1]: 69%; inhibition [2]: 22% |
| CCCOc1ccccc1-c1cc(Nc2cccc(CP(=O)(CCC)OCC)c2)ncn1 (stereo not drawn) | 0.248 | competitive inhibition (qualitative) [6]: Active |
| O=[N+]([O-])c1cccc(-c2cc(Nc3ccc(CP(=O)(O)O)cc3)ncn2)c1 | 2.1 | – |
| CCOP(=O)(c1ccccc1)c1ccc(Nc2cc(-c3ccccc3OC)ncn2)cc1 (stereo not drawn) | 0.523 | – |
| CCOP(=O)(OCC)C(O)c1ccc(Nc2cc(-c3cccc([N+](=O)[O-])c3)ncn2)cc1 (stereo not drawn) | 4.58 | – |
| CCOP(=O)(CC)Cc1ccc(Nc2cc(-c3ccccc3OC)ncn2)cc1 (stereo not drawn) | 0.743 | – |
| CCOP(=O)(c1ccccc1)c1ccc(Nc2cc(-c3cccc(N)c3)ncn2)cc1 (stereo not drawn) | 6.5 | – |
| CCCP(=O)(Cc1cccc(Nc2cc(-c3ccc(F)cc3OC)ncn2)c1)OCC (stereo not drawn) | 0.186 | – |
| CCCP(=O)(Cc1ccc(Nc2cc(-c3ccccc3OC)ncn2)cc1)OCC (stereo not drawn) | 0.652 | – |
| CCOP(=O)(CC)Cc1cc(Nc2cc(-c3cccc([N+](=O)[O-])c3)ncn2)ccc1C (stereo not drawn) | 7.02 | – |
| CN1CC[C@H](c2c(O)cc(O)c3c(=O)cc(-c4ccccc4Cl)oc23)[C@H](O)C1 | – | inhibition [1]: 99%; inhibition [2]: 84% |
| CCCP(=O)(Cc1cccc(Nc2cc(-c3ccccc3OC(C)C)ncn2)c1)OCC (stereo not drawn) | 0.21 | – |
| O=[N+]([O-])c1cccc(-c2cc(Nc3cccc(P(=O)(O)O)c3)ncn2)c1 | 4.1 | – |
| CCOP(=O)(CC)Cc1cc(Nc2cc(-c3ccccc3OC)ncn2)ccc1C (stereo not drawn) | 0.366 | – |
| CCOP(=O)(CC)Cc1cccc(Nc2cc(-c3cccc([N+](=O)[O-])c3)ncn2)c1 (stereo not drawn) | 6.43 | – |

Source: ChEMBL document CHEMBL3259517, “Synthesis and evaluation of phosphorus containing, specific CDK9/CycT1 inhibitors” (J Med Chem, 2014)
